Experimental data from ChEMBL document CHEMBL2029259, “Design, synthesis, and biological evaluation of novel conformationally constrained inhibitors targeting epidermal growth factor receptor threonine⁷⁹⁰ → methionine⁷⁹⁰ mutant” (J Med Chem, 2012).
Calls of active or inactive are those of the source. The calls are words filed in the database; no cut-off is given here.

What was measured:
[1] = target: T1, Epidermal growth factor receptor (Homo sapiens, UniProt P00533); assay: Inhibition of EGFR after 1.5 hr by FRET assay
[2] = target: T2, Epidermal growth factor receptor (Homo sapiens, UniProt P00533, T790M); assay: Inhibition of EGFR T790M mutant after 1.5 hr by FRET assay; type: protein assay
[3] = target: T3, Epidermal growth factor receptor (Homo sapiens, UniProt P00533, L858R); assay: Inhibition of EGFR L858R mutant after 1.5 hr by FRET assay; type: protein assay
[4] = target: T4, Epidermal growth factor receptor (Homo sapiens, UniProt P00533, L861Q); assay: Inhibition of EGFR L861Q mutant after 1.5 hr by FRET assay; type: protein assay
[5] = target: T5, Epidermal growth factor receptor (Homo sapiens, UniProt P00533, L858R/T790M); assay: Inhibition of EGFR L858R/T790M mutant after 1.5 hr by FRET assay; type: protein assay
[6] = target: T1, Epidermal growth factor receptor; assay: Binding affinity to EGFR
[7] = target: T2, Epidermal growth factor receptor; assay: Binding affinity to EGFR T790M mutant
[8] = target: T3, Epidermal growth factor receptor; assay: Binding affinity to EGFR L858R mutant
[9] = target: T4, Epidermal growth factor receptor; assay: Binding affinity to EGFR L861Q mutant
[10] = target: T5, Epidermal growth factor receptor; assay: Binding affinity to EGFR L858R/T790M mutant
[11] = target: Tyrosine-protein kinase Blk (Homo sapiens) (UniProt P51451); assay: Binding affinity to BLK at 100 nM
[12] = target: Tyrosine-protein kinase BTK (Homo sapiens) (UniProt Q06187); assay: Binding affinity to BTK at 100 nM
[13] = target: Receptor tyrosine-protein kinase erbB-2 (Homo sapiens) (UniProt P04626); assay: Binding affinity to ErbB2 at 100 nM
[14] = target: Receptor tyrosine-protein kinase erbB-4 (Homo sapiens) (UniProt Q15303); assay: Binding affinity to ErbB4 at 100 nM
[15] = target: Cyclin-G-associated kinase (Homo sapiens) (UniProt O14976); assay: Binding affinity to GAK at 100 nM
[16] = target: Tyrosine-protein kinase TXK (Homo sapiens) (UniProt P42681); assay: Binding affinity to TXK at 100 nM
[17] = tested on: A549; assay: Antiproliferative activity against human A549 cells expressing wild type EGFR coexpressing k-Ras mutant after 72 hrs by MTS assay; settings: A549, 72 h
[18] = Antiproliferative activity against human HL7702 cells expressing wilt type EGFR after 72 hrs by MTS assay; settings: L02, 72 h
[19] = tested on: HCC827; assay: Induction of Cell cycle arrest in human HCC827 cells harboring EGFR del E746-A750 mutant assessed as G1 phase cells after 24 hrs by flow cytometry assay; type: functional, cell-based
Procedure, shortened: (§1)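 Cells in six-well plates serum-starved 24 h to synchronize in G0−G1, then treated at indicated concentrations for 24 h. Lightly trypsinized and cell-cycle distribution analysed by flow cytometry.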

[20] = tested on: NCI-H1975; assay: Induction of Cell cycle arrest in human NCI-H1975 cells harboring EGFR L858R/T790M mutant assessed as G1 phase cells after 24 hrs by flow cytometry assay; type: functional, cell-based; procedure, shortened: as §1
[21] = tested on: NCI-H1975; assay: Antiproliferative activity against human NCI-H1975 cells harboring EGFR L858R/T790M mutant assessed as inhibition of colony formation after 9 days by crystal violet staining; type: functional, cell-based
Procedure, shortened: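 H1975 cells seeded at 500 cells per 6-cm dish and grown 24 h, then treated at 0.1 to 10 nM. Medium with compound replaced every 3 days. After 9 days, fixed with 4% formaldehyde and stained with 0.2% crystal violet.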

[22] = Cytotoxicity against human HLF1 cells after 72 hrs by MTS assay; type: cell-based; settings: hlf1, 72 h
Procedure, shortened: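 MTS proliferation read-out at 490 nm after 72 h exposure, cell number set to give absorbance 1.3−2.2. Six concentrations, 0.1 nM to 10 μM, at least six parallels each, repeated at least four times. IC50 from nonlinear sigmoidal dose−response fit.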

[23] = tested on: NCI-H1975; assay: Antitumor activity against human NCI-H1975 cells xenografted in SCID mouse at 10 mg/kg, po administered qd for 14 days relative to control; type: functional, organism-based; set-up: dose 10 mg/kg
Procedure, shortened: (§2)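 Six-week-old SCID mice inoculated s.c. in the right flank with H1975 cells (2 × 10⁶/mouse). At mean tumour volume 380−420 mm³ (10−12 days), randomized n = 6/group. Oral dosing daily for 14 days, 0.1 mL/20 g, vehicle as control. Tumours measured every other day by caliper, volume = W²(L/2). Body weight monitored. Significance p < 0.05 versus vehicle.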

[24] = tested on: NCI-H1975; assay: Antitumor activity against human NCI-H1975 cells xenografted in SCID mouse at 30 mg/kg, po administered qd for 14 days relative to control; type: functional, organism-based; set-up: dose 30 mg/kg; procedure, shortened: as §2
[25] = Toxicity in SCID mouse assessed as mortality at 10 mg/kg, po administered qd for 14 days relative to control; type: organism-based; set-up: dose 10 mg/kg, route oral; settings: in vivo, read-out: Activity
Procedure, shortened: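 Six-week-old SCID mice bearing subcutaneous H1975 NSCLC xenografts (2 × 10⁶ cells, right flank) were randomized at 380−420 mm³ average tumour volume (10−12 days post implantation), n = 6/group. They were dosed orally once daily for 14 days with vehicle or compound (10 or 30 mg/kg; 0.1 mL/20 g body weight). Mortality and body weight were tracked during treatment against vehicle controls.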

[26] = tested on: Mus musculus; assay: Toxicity in SCID mouse assessed as weight loss at 10 mg/kg, po administered qd for 14 days relative to control; type: organism-based; set-up: dose 10 mg/kg, route oral; settings: in vivo, 336 h; procedure, shortened: as §2
[27] = tested on: HCC827; assay: Induction of apoptosis in human HCC827 cells harboring EGFR del E746-A750 mutant after 48 hrs by flow cytometry assay
[28] = tested on: NCI-H1975; assay: Induction of apoptosis in human NCI-H1975 cells harboring EGFR L858R/T790M mutant after 48 hrs by flow cytometry assay
[29] = target: Cytoplasmic tyrosine-protein kinase BMX (Homo sapiens) (UniProt P51813); assay: Binding affinity to BMX
Procedure, shortened: (§3)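 Ambit KINOMEscan binding assay. Binding for 1 h at r.t. Unbound kinase captured on immobilized affinity ligand and quantified by qPCR.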

[30] = target: Tyrosine-protein kinase JAK3 (Homo sapiens) (UniProt P52333); assay: Binding affinity to JAK3; procedure, shortened: as §3
[31] = tested on: Mast/stem cell growth factor receptor Kit (Homo sapiens), P10721 [V559D]; assay: Binding affinity to KIT V559D mutant; procedure, shortened: as §3
[32] = target: Tyrosine-protein kinase Lck (Homo sapiens) (UniProt P06239); assay: Binding affinity to LCK; procedure, shortened: as §3
[33] = target: Mitogen-activated protein kinase kinase kinase 15 (Homo sapiens) (UniProt Q6ZN16); assay: Binding affinity to MAP3K15; procedure, shortened: as §3
[34] = target: Platelet-derived growth factor receptor beta (Homo sapiens) (UniProt P09619); assay: Binding affinity to PDGFRbeta; procedure, shortened: as §3
[35] = target: Tyrosine-protein kinase Tec (Homo sapiens) (UniProt P42680); assay: Binding affinity to TEC; procedure, shortened: as §3
[36] = target: Activated CDC42 kinase 1 (Homo sapiens) (UniProt Q07912); assay: Binding affinity to TNK2; procedure, shortened: as §3

T4 sequence (P00533 25-1210 L861Q limits assumed): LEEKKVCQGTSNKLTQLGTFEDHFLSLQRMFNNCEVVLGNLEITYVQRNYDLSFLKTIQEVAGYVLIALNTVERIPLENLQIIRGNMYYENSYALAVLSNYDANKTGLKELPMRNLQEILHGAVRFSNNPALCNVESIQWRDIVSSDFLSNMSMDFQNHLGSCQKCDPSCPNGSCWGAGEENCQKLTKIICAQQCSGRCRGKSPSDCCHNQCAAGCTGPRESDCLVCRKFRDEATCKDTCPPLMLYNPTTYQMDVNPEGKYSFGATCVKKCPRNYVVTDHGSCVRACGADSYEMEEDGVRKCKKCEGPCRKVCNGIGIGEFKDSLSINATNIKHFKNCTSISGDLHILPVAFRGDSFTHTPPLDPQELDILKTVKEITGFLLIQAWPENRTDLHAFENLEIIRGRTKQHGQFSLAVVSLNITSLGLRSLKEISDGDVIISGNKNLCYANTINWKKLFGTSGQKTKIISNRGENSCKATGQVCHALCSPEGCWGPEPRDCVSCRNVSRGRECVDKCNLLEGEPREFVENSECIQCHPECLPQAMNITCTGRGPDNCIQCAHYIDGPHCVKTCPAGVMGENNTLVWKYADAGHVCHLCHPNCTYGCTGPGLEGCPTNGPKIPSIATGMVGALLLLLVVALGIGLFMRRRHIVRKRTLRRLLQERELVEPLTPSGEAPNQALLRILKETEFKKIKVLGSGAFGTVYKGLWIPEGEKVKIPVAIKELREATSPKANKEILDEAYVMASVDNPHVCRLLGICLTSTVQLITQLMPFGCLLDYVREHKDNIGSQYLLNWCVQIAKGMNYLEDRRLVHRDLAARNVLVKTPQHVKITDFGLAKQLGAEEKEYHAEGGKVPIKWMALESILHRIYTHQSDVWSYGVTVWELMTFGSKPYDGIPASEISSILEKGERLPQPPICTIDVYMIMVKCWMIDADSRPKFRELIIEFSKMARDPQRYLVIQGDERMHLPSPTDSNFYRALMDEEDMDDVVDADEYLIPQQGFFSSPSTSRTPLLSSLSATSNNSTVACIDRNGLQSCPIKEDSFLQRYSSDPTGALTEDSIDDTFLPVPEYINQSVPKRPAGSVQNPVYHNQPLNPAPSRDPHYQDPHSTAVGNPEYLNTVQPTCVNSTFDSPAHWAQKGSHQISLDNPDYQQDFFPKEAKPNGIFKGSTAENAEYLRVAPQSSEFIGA
T1 sequence (P00533 whole entry): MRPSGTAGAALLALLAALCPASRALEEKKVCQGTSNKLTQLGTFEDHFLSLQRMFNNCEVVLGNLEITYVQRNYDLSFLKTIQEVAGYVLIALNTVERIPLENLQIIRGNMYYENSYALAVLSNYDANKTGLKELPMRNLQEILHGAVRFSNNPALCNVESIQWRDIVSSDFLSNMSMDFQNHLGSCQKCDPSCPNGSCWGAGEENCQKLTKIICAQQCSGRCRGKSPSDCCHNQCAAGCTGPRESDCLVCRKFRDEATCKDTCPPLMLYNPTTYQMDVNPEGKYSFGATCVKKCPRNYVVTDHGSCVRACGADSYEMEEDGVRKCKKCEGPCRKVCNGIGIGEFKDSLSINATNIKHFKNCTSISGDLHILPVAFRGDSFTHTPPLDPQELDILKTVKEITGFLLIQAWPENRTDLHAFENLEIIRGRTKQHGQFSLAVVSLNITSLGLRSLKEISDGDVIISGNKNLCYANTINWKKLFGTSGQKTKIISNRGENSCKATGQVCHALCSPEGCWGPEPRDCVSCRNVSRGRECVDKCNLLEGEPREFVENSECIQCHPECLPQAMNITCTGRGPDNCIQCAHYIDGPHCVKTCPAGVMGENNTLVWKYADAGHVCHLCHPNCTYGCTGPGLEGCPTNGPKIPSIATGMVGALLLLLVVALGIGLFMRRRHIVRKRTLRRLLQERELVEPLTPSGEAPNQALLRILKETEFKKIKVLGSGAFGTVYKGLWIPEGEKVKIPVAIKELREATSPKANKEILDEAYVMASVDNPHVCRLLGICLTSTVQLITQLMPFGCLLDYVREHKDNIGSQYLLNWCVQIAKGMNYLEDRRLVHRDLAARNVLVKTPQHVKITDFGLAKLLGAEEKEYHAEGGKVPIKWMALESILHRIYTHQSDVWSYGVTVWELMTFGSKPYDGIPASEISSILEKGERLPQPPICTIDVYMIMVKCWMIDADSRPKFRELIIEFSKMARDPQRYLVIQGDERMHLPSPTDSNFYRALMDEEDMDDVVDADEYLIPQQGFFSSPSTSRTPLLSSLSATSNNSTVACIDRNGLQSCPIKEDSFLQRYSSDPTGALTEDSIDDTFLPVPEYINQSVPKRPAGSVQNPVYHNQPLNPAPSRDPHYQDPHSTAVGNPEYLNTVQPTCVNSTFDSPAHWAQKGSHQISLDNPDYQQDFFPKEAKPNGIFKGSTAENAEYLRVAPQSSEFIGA
T3 sequence (P00533 25-1210 L858R limits assumed): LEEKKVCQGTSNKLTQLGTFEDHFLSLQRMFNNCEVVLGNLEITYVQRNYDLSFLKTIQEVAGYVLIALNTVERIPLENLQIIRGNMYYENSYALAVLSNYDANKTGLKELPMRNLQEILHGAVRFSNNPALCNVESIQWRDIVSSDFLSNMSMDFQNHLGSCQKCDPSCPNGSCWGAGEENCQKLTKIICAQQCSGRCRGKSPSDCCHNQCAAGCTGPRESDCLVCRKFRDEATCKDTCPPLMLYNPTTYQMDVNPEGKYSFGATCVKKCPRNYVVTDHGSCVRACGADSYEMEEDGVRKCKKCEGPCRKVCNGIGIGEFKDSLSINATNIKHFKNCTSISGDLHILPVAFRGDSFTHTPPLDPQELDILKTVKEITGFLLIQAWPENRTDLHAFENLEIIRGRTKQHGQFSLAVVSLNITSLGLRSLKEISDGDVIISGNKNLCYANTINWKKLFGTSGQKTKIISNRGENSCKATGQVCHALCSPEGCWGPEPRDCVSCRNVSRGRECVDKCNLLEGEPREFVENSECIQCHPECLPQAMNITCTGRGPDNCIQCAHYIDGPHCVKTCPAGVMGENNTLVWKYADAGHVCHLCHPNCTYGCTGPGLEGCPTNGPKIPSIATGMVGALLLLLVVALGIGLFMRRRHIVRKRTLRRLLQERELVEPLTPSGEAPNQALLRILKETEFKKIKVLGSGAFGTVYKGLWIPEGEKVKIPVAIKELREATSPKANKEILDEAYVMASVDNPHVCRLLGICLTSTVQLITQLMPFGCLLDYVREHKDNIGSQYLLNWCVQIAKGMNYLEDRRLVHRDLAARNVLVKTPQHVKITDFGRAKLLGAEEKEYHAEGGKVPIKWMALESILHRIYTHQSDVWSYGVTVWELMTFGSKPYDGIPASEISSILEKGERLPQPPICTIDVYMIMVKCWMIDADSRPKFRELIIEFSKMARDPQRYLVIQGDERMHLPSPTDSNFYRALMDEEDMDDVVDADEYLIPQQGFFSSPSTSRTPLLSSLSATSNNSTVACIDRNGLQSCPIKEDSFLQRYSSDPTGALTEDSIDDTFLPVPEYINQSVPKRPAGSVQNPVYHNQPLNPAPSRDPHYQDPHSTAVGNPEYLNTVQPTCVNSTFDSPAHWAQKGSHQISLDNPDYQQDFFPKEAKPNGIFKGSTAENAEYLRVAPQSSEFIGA
T5 sequence (P00533 25-1210 T790M/L858R limits assumed): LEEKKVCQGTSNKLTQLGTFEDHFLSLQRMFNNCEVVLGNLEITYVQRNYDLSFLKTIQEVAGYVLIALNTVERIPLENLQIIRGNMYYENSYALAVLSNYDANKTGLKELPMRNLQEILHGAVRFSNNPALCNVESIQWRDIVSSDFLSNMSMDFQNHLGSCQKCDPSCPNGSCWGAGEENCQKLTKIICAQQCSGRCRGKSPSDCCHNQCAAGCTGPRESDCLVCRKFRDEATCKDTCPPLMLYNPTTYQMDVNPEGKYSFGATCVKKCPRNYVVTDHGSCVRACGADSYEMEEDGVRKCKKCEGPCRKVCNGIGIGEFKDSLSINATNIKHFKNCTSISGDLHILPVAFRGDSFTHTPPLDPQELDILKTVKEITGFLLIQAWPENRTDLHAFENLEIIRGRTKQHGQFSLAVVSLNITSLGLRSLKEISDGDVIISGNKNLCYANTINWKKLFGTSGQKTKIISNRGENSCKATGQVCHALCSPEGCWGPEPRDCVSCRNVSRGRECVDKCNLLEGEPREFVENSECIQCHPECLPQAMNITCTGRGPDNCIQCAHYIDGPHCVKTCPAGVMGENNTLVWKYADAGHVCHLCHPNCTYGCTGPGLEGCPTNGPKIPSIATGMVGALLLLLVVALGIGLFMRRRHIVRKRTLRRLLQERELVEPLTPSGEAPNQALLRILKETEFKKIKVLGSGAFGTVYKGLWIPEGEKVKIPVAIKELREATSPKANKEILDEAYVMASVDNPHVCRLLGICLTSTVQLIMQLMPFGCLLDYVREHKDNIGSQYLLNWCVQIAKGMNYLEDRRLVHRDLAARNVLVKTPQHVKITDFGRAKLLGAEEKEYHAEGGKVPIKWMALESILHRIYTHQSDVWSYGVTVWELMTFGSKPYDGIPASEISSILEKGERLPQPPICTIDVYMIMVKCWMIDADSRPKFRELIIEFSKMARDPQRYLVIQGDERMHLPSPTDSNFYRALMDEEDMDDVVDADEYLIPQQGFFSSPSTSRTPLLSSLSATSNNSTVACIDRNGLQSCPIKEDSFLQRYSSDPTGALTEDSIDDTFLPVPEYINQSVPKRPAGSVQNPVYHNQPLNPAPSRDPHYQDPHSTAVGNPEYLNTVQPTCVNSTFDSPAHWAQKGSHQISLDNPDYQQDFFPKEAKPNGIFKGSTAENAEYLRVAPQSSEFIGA

Compound | IC50 [1] [nM] | IC50 [2] [nM] | IC50 [3] [nM] | IC50 [4] [nM] | IC50 [5] [nM] | IC50 [17] [nM] | IC50 [18] [nM] | Activity [19] | Activity [20] | inhibition [21] | Activity [22] | Activity [27] | Activity [28] | further results
C=CC(=O)Nc1cccc(N2C(=O)N(Cc3ccccc3)Cc3cnc(Nc4ccc(N5CCN(C)CC5)cc4OC)nc32)c1 | 0.29 | 0.67 | 0.38 | 0.72 | 0.93 | 2660 | 2390 | Active | Active | Dose-dependent effect | Non-toxic | Active | Active | Kd [6]: 1.2 nM; Kd [7]: 0.29 nM; Kd [8]: 1.3 nM; Kd [9]: 0.68 nM; Kd [10]: 0.3 nM; Activity [11]: Active; Activity [12]: Active; Activity [13]: Active; Activity [14]: Active; Activity [15]: Active; Activity [16]: Active; Activity [23]: inactive; Activity [24]: Active; mortality at 336 h [25]: < 5%; Activity [26]: < 5%
C=CC(=O)Nc1cccc(N2C(=O)N(c3ccccc3)Cc3cnc(Nc4ccc(N5CCN(C)CC5)cc4OC)nc32)c1 | 0.3 | 0.51 | 0.46 | 0.93 | 0.98 | 2800 | 4020 | Active | Active | Dose-dependent effect | Non-toxic | Active | Active | Activity [29]: Active; Activity [30]: Active; Activity [31]: Active; Activity [32]: Active; Activity [33]: Active; Activity [34]: Active; Activity [35]: Active; Activity [36]: Active
